For six compounds, IC50 and Activity results are on record in ChEMBL document CHEMBL2321750, “Structural permutation of potent cytotoxin, polytheonamide B: discovery of cytotoxic Peptide with altered activity” (ACS Med Chem Lett, 2013).

In data set [1] the test system is P388. The data set can be described thus: Cytotoxicity against mouse P388 cells assessed as cell viability after 92 hrs by XTT assay. Particulars: P388, 92 h. It is filed as functional, cell-based. (In general: Tetrazolium assays rely on reduction of a dye to a coloured formazan, in cell work by metabolically active cells.)
Data set [2] relates to P388. Description: Induction of H+/Na+ exchange activity in BCECF-loaded mouse P388 cells assessed as change in intracellular pH at 125 nM measured for 1.5 hrs by spectrofluorometric analysis. It is filed as functional, cell-based. The procedure, abridged:
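P388 mouse leukemia cells loaded with BCECF-AM, which intracellular esterases hydrolyse to trapped BCECF. Cells were suspended in pH 7.8 MOPS buffer with 130 mM NaCl to impose a Na+ gradient. Peptides added at 0 s at 125 nM; exposure 1.5 h. Fluorescence was converted to intracellular pH using a nigericin calibration curve.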

A short description of data set [3]: Induction of H+/Na+ exchange activity in pyranine-encapsulated large unilamellar vesicle of egg yolk phosphatidylcholine/cholesterol at 10 uM administered 60 secs measured for 10 mins by spectrofluorometric analysis. It is filed as physicochemical. As to conditions: 125 nM, in the assay text read “at 125 nM” for “at 10 uM”. The procedure, abridged:
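Liposomes of EYPC/cholesterol 2:1 carrying encapsulated pyranine, prepared in HEPES buffer with 200 mM NaCl. pH gradient: 6.5 inside, 7.5 outside. Peptides added at 60 s. H+/Na+ exchange followed as pH-dependent pyranine fluorescence increase, normalized to maximal exchange induced by Triton X-100.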

Activity calls are given as the source filed them. No cut-off for these calls is given here. Where only a bound is given, the exact number is not on record here.

With `CC[C@H](C)[C@H](NC(=O)[C@@H](CC(=O)NC)NC(=O)CNC(=O)[C@H](NC(=O)[C@@H](NC(=O)[C@@H](CC(=O)NC)NC(=O)[C@@H](NC(=O)[C@@H](CC(=O)NC)NC(=O)CNC(=O)CNC(=O)[C@H](C)NC(=O)[C@H](NC(=O)[C@H](CCC(=O)NC)NC(=O)[C@@H](CC(=O)NC)NC(=O)[C@@H](NC(=O)CNC(=O)[C@H](C)NC(=O)CNC(=O)[C@@H](NC(=O)[C@@H](CC(=O)NC)NC(=O)[C@H](C)NC(=O)[C@H](NC(=O)[C@H](C)N)C(C)(C)C)C(C)(C)O)C(C)(C)C)C(C)(C)O)[C@@H](C)CC)C(C)(C)C)C(C)(C)O)C(=O)N[C@H](CC(=O)NC)C(=O)N[C@H](C(=O)N[C@H](CC(=O)NC)C(=O)N[C@@H](C)C(=O)N[C@H](CC(=O)NC)C(=O)N[C@H](C(=O)N[C@H](CO)C(=O)N[C@H](C(=O)N[C@H](CC(N)=O)C(=O)N[C@@H](Cc1cn(CCNS(=O)(=O)c2cccc3c(N(C)C)cccc23)nn1)C(=O)N[C@H](CC(N)=O)C(=O)N[C@@H](CCC(N)=O)C(=O)N[C@@H](C(=O)N[C@H](C(=O)O)[C@@H](C)O)[C@H](C)O)C(C)C)C(C)C)C(C)C`, in data set [1], the IC50 (as a rule, the concentration needed to halve the response being measured) was 0.0037 µM. The outcome in data set [2] was inactive. Besides, the Activity result in data set [3] is reported as “Not Active”.

With `CC[C@H](C)[C@H](NC(=O)[C@@H](CC(=O)NC)NC(=O)CNC(=O)[C@H](NC(=O)[C@@H](NC(=O)[C@@H](CC(=O)NC)NC(=O)[C@@H](NC(=O)[C@@H](CC(=O)NC)NC(=O)CNC(=O)CNC(=O)[C@H](C)NC(=O)[C@H](NC(=O)[C@H](CCC(=O)NC)NC(=O)[C@@H](CC(=O)NC)NC(=O)[C@@H](NC(=O)CN)C(C)(C)C)C(C)(C)O)[C@@H](C)CC)C(C)(C)C)C(C)(C)O)C(=O)N[C@H](CC(=O)NC)C(=O)N[C@H](C(=O)N[C@H](CC(=O)NC)C(=O)N[C@@H](C)C(=O)N[C@H](CC(=O)NC)C(=O)N[C@H](C(=O)N[C@H](CO)C(=O)N[C@H](C(=O)N[C@H](CC(N)=O)C(=O)N[C@@H](Cc1cn(CCNS(=O)(=O)c2cccc3c(N(C)C)cccc23)nn1)C(=O)N[C@H](CC(N)=O)C(=O)N[C@@H](CCC(N)=O)C(=O)N[C@@H](C(=O)N[C@H](C(=O)O)[C@@H](C)O)[C@H](C)O)C(C)C)C(C)C)C(C)C`, in data set [1], the IC50 was > 0.41 µM.

Turning to `CC[C@H](C)[C@H](NC(=O)[C@@H](CC(=O)NC)NC(=O)CNC(=O)[C@H](NC(=O)[C@@H](NC(=O)[C@@H](CC(=O)NC)NC(=O)[C@@H](NC(=O)[C@@H](CC(=O)NC)NC(=O)CNC(=O)CNC(=O)[C@H](C)NC(=O)[C@H](NC(=O)[C@H](CCC(=O)NC)NC(=O)[C@@H](CC(=O)NC)NC(=O)[C@@H](NC(=O)CNC(=O)[C@H](C)NC(=O)CNC(=O)[C@@H](NC(=O)[C@@H](CC(=O)NC)NC(=O)[C@H](C)NC(=O)[C@H](NC(=O)[C@H](C)NC(=O)CNC(=O)[C@H](C)N)C(C)(C)C)C(C)(C)O)C(C)(C)C)C(C)(C)O)[C@@H](C)CC)C(C)(C)C)C(C)(C)O)C(=O)N[C@H](CC(=O)NC)C(=O)N[C@H](C(=O)N[C@H](CC(=O)NC)C(=O)N[C@@H](C)C(=O)N[C@H](CC(=O)NC)C(=O)N[C@H](C(=O)N[C@H](CO)C(=O)N[C@H](C(=O)N[C@H](CC(N)=O)C(=O)N[C@@H](Cc1cn(CCNS(=O)(=O)c2cccc3c(N(C)C)cccc23)nn1)C(=O)N[C@H](CC(N)=O)C(=O)N[C@@H](CCC(N)=O)C(=O)N[C@@H](C(=O)N[C@H](C(=O)O)[C@@H](C)O)[C@H](C)O)C(C)C)C(C)C)C(C)C`, in data set [1], the IC50 is > 0.42 µM.

For `CC[C@H](C)[C@H](NC(=O)[C@@H](CC(=O)NC)NC(=O)CNC(=O)[C@H](NC(=O)[C@@H](NC(=O)[C@@H](CC(=O)NC)NC(=O)[C@@H](NC(=O)[C@@H](CC(=O)NC)NC(=O)CNC(=O)CNC(=O)[C@H](C)NC(=O)[C@H](NC(=O)[C@H](CCC(=O)NC)NC(=O)[C@@H](CC(=O)NC)NC(=O)[C@@H](NC(=O)CNC(=O)[C@H](C)NC(=O)CN)C(C)(C)C)C(C)(C)O)[C@@H](C)CC)C(C)(C)C)C(C)(C)O)C(=O)N[C@H](CC(=O)NC)C(=O)N[C@H](C(=O)N[C@H](CC(=O)NC)C(=O)N[C@@H](C)C(=O)N[C@H](CC(=O)NC)C(=O)N[C@H](C(=O)N[C@H](CO)C(=O)N[C@H](C(=O)N[C@H](CC(N)=O)C(=O)N[C@@H](Cc1cn(CCNS(=O)(=O)c2cccc3c(N(C)C)cccc23)nn1)C(=O)N[C@H](CC(N)=O)C(=O)N[C@@H](CCC(N)=O)C(=O)N[C@@H](C(=O)N[C@H](C(=O)O)[C@@H](C)O)[C@H](C)O)C(C)C)C(C)C)C(C)C`, the IC50 in data set [1] was > 0.45 µM.

Turning to `CC[C@H](C)[C@H](NC(=O)[C@@H](CC(=O)NC)NC(=O)CNC(=O)[C@H](NC(=O)[C@@H](NC(=O)[C@@H](CC(=O)NC)NC(=O)[C@@H](NC(=O)[C@@H](CC(=O)NC)NC(=O)CNC(=O)CNC(=O)[C@H](C)NC(=O)[C@H](NC(=O)[C@H](CCC(=O)NC)NC(=O)[C@@H](CC(=O)NC)NC(=O)[C@@H](N)C(C)(C)C)C(C)(C)O)[C@@H](C)CC)C(C)(C)C)C(C)(C)O)C(=O)N[C@H](CC(=O)NC)C(=O)N[C@H](C(=O)N[C@H](CC(=O)NC)C(=O)N[C@@H](C)C(=O)N[C@H](CC(=O)NC)C(=O)N[C@H](C(=O)N[C@H](CO)C(=O)N[C@H](C(=O)N[C@H](CC(N)=O)C(=O)N[C@@H](Cc1cn(CCNS(=O)(=O)c2cccc3c(N(C)C)cccc23)nn1)C(=O)N[C@H](CC(N)=O)C(=O)N[C@@H](CCC(N)=O)C(=O)N[C@@H](C(=O)N[C@H](C(=O)O)[C@@H](C)O)[C@H](C)O)C(C)C)C(C)C)C(C)C`, the IC50 in data set [1] came out at 0.39 µM.

Turning to `CC[C@H](C)[C@H](NC(=O)[C@@H](CC(=O)NC)NC(=O)CNC(=O)[C@H](NC(=O)[C@@H](NC(=O)[C@@H](CC(=O)NC)NC(=O)[C@@H](NC(=O)[C@@H](CC(=O)NC)NC(=O)CNC(=O)CNC(=O)[C@H](C)NC(=O)[C@H](NC(=O)[C@H](CCC(=O)NC)NC(=O)[C@@H](CC(=O)NC)NC(=O)[C@@H](NC(=O)CNC(=O)[C@H](C)NC(=O)CNC(=O)[C@@H](N)C(C)(C)O)C(C)(C)C)C(C)(C)O)[C@@H](C)CC)C(C)(C)C)C(C)(C)O)C(=O)N[C@H](CC(=O)NC)C(=O)N[C@H](C(=O)N[C@H](CC(=O)NC)C(=O)N[C@@H](C)C(=O)N[C@H](CC(=O)NC)C(=O)N[C@H](C(=O)N[C@H](CO)C(=O)N[C@H](C(=O)N[C@H](CC(N)=O)C(=O)N[C@@H](Cc1cn(CCNS(=O)(=O)c2cccc3c(N(C)C)cccc23)nn1)C(=O)N[C@H](CC(N)=O)C(=O)N[C@@H](CCC(N)=O)C(=O)N[C@@H](C(=O)N[C@H](C(=O)O)[C@@H](C)O)[C@H](C)O)C(C)C)C(C)C)C(C)C`, the IC50 in data set [1] came out at 0.14 µM.
